Source: PubChem BioAssay
Hits are enriched below; roughly 3.8% of the tested compounds scored in any of these assays.
MPTP block = mitochondrial permeability transition pore inhibitors, primary screen, biochemical, isolated mouse mitochondria, absorbance. AID 602449, 2012. inhibition, % at 10 µM. Ca2+ swelling absorbance, 30 min. actives 1.4% (n = 360,000);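 active means inhibition of 50% or more, scaled per plate between neutral and stimulator controls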;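 further: 0% = DMSO wells given calcium and 100% = 1 mM EGTA wells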
Granule exo inh = LAMP-1 surface exposure blockers, TALL-104 cells – cell-based, flow cytometry, MLPCN library, primary screen. inhibition, % at 10 µM. TALL-104 LAMP-1 surface exposure; cells stimulated with thapsigargin and PMA. actives 0.66% (n = 360,000). AID 651702, 2012;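 active means inhibition above about 55%, limit read from the data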
Beta2AR agonist = beta2AR agonists driving receptor internalization, primary screen, cell-based, FAP fluorogen, flow cytometry; Am2.2-beta2AR cells; response, % (concentration not given with the values); actives 0.43% (n = 340,000);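 active means response above a set limit, near 3 SD of response in nonfluorescent compounds, cut at about 42% in these data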
Target sequence (P07550 whole entry, looked up): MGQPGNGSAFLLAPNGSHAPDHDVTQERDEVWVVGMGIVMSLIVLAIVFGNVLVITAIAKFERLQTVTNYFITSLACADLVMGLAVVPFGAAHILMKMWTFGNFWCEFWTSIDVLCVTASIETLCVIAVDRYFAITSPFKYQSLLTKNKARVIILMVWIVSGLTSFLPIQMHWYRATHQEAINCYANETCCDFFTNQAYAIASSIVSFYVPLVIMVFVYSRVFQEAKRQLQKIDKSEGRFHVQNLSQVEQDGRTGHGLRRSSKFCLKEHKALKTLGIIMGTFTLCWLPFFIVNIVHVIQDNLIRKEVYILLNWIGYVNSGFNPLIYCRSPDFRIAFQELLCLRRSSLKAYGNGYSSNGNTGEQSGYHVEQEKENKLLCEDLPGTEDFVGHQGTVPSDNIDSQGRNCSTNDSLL
T cell modulator = modulators of CD8 T cell-vesicle binding, primary screen, mouse 2C CD8+ T cells, flow cytometry. 2C CD8+ T cell-vesicle binding; stronger effect = lower value. response (vesicle binding), % at 7 µM. actives 0.068% (n = 330,000). AID 2052, 2009;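 active means response, share of CD8 T cells binding vesicles, and their 90th percentile fluorescence all below set limits, cut at about 80% in these data, passing the limit was not always enough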;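 further: values below 100% mean blocked vesicle binding to the CD8+ T cells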
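System: murine 2C transgenic CD8+ T lymphocytes; also added: QL9-loaded Drosophila micro-vesicles; times: binding 1.5 h at 37 °C; measured by: flow cytometry, PE anti-B7-1 (FL2) versus Alexa647 anti-CD8 (FL8), PFA-fixed; control set: Peptide-free naked vesicles (low) and QL9 vesicles with 0.7% DMSO vehicle (high)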
rCAG binder = binders of r(CAG) RNA repeats, primary screen, biochemical, fluorescence | AID 651821, 2012 | actives 1.3% (n = 370,000) | inhibition, % at 3 µM | r(CAG) RNA repeat, TO-PRO-1 dye displacement fluorescence;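 active means inhibition above the plate cutoff, the mean of all test compounds on that plate plus 3 SD, cut at about 35% in these data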;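 further: 0% = DMSO alone and 100% = 100 µM mitoxantrone as full dye displacement; higher means more dye released from RNA so lower well fluorescence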
V-ATPase pH = regulators of yeast V-ATPase proton pumping, primary screen, pHLuorin cytosolic pH fluorescence; S. cerevisiae; response, % at 10 µM; actives 0.37% (n = 350,000); AID 504577, 2011; in the data active means response mostly above about 7.3%, no sharp cut-off; inactive means mostly below about 5.4%; further: actives read high
Rh123 counter = fluorescence retest of MPTP screen hits in isolated mitochondria, single concentration; shares compounds with MPTP block; membrane potential, Rhodamine 123 fluorescence; inhibition, % at 10 µM; actives 78% (n = 5,000); in the data active means inhibition above about 22%;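 further: 0% = DMSO vehicle and 100% = positive control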
* hit, by the source's call.

`O=C(O)c1ccc(CN(c2ccccc2)S(=O)(=O)c2ccccc2)cc1` gave MPTP block 0, Granule exo inh -10, Beta2AR agonist 4, T cell modulator 218, rCAG binder 4 and V-ATPase pH -4.
CN1C(=O)/C(=C/c2ccc(OC(=O)c3ccco3)cc2)SC1=S was read as MPTP block 7, Granule exo inh -1, Beta2AR agonist -17, T cell modulator 240, rCAG binder 1 and V-ATPase pH 1.
Cc1cc(S(=O)(=O)NCc2ccncc2)c(C)cc1Br was read as MPTP block 60*, Granule exo inh -1, Beta2AR agonist -5, T cell modulator 351, rCAG binder -2, V-ATPase pH -2 and Rh123 counter 88*.
Screening COc1ccccc1CCn1cnc(-c2ccccc2F)c1CC(C)C returned rCAG binder -1.
For O=c1[nH]c(CSc2nc3ccccc3[nH]2)nc2c1cnn2-c1ccccc1 the results were MPTP block 4, Granule exo inh -5, Beta2AR agonist -16, T cell modulator 137, rCAG binder 13 and V-ATPase pH 0.
Screening COc1cccc(Nc2nc3ccccc3nc2NS(=O)(=O)c2ccc(NC(C)=O)cc2)c1 returned MPTP block 0, Granule exo inh 33, Beta2AR agonist 6, T cell modulator 293 and V-ATPase pH 2.
CCC(C)c1ccc(C(C)NC(=S)NC2CCCCC2)cc1 (configuration not stated) was read as MPTP block 59*, Granule exo inh 4, Beta2AR agonist -3, T cell modulator 0, rCAG binder -8, V-ATPase pH 1 and Rh123 counter 103*.
O=S(=O)(Nc1nc2ccccc2nc1Nc1cccc(S(=O)(=O)N2CCCCC2)c1)c1ccccc1 was read as MPTP block 55*, Granule exo inh 12, Beta2AR agonist 20, T cell modulator 239, rCAG binder 31, V-ATPase pH 1 and Rh123 counter 44*.
Screening COc1ccc(-c2cc(-c3nnc(SCC(=O)N4CCOCC4)n3N)[nH]n2)cc1 returned rCAG binder 1.
For CCCCN1CCN(C(=O)c2cn(C(C)c3ccccc3)nn2)CC1 (configuration not stated) the results were rCAG binder 0.
COC(=O)CSc1ncnc2c1cnn2Cc1ccccc1 was read as MPTP block -2, Granule exo inh 6, Beta2AR agonist -17, T cell modulator 160, rCAG binder 5 and V-ATPase pH -2.
`COC(=O)[C@]12C[C@H](CC(=O)NCc3ccc(OC)c(OC)c3)C(=O)N(CCC3=CCCCC3)C1=C[C@H](C(C)C)O[C@@H]2C1CC1` gave rCAG binder 3.
Screening Cc1nc(N2CCC(C)CC2)c2c(C)c(C(=O)Nc3ccc(C(F)(F)F)cc3)sc2n1 returned MPTP block 88*, Granule exo inh -1, Beta2AR agonist 3, T cell modulator 449, rCAG binder 0, V-ATPase pH -4 and Rh123 counter 38*.
Screening O[C@@H]1CN(Cc2ccc(-n3cccn3)cc2)CC[C@H]1N1CCN(c2ccccc2F)CC1 returned MPTP block 69*, Granule exo inh 1, Beta2AR agonist -13, T cell modulator 124, rCAG binder -7, V-ATPase pH 0 and Rh123 counter 59*.
For O=C1CCc2ccc(OCCCCN3CCN(c4cccc(Cl)c4Cl)CC3)cc2N1 the results were MPTP block 80*, Granule exo inh -7, Beta2AR agonist 19, T cell modulator 587, rCAG binder 4, V-ATPase pH 1 and Rh123 counter 20*.
Screening COc1ccc(NS(=O)(=O)c2ccc(N3CCOCC3)c(N)c2)cc1 returned MPTP block 86*, Granule exo inh -3, Beta2AR agonist -1, T cell modulator 437, rCAG binder 3, V-ATPase pH 0 and Rh123 counter 96*.
